From ChEMBL document CHEMBL1150781, “High-level gentamicin resistance mediated by a Tn4001-like transposon in seven nonclonal hospital isolates of Streptococcus pasteurianus” (2007)
Converted amounts (≈) assume the structure as drawn.

What was measured:
Format in all cases: functional
[1] = test system: Streptococcus pasteurianus; assay: Antibacterial activity against high-level gentamicin resistant Streptococcus pasteurianus SB10 isolate carrying transposon-borne resistance gene [aac(6')Ie-aph(2'')Ia] by agar dilution method
Procedure, shortened: (§1)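 MIC by agar dilution following CLSI guidelines; test organisms were clinical S. bovis/S. pasteurianus isolates recovered from blood cultures.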

[2] = test system: Streptococcus pasteurianus; assay: Antibacterial activity against high-level gentamicin resistant Streptococcus pasteurianus SB28 isolate carrying transposon-borne resistance gene [aac(6')Ie-aph(2'')Ia] by agar dilution method; procedure, shortened: as §1
[3] = test system: Streptococcus pasteurianus; assay: Antibacterial activity against high-level gentamicin resistant Streptococcus pasteurianus SB30 isolate carrying transposon-borne resistance gene [aac(6')Ie-aph(2'')Ia] by agar dilution method; procedure, shortened: as §1
[4] = test system: Streptococcus pasteurianus; assay: Antibacterial activity against high-level gentamicin resistant Streptococcus pasteurianus SB33 isolate carrying transposon-borne resistance gene [aac(6')Ie-aph(2'')Ia] by agar dilution method; procedure, shortened: as §1
[5] = test system: Streptococcus pasteurianus; assay: Antibacterial activity against high-level gentamicin resistant Streptococcus pasteurianus SB34 isolate carrying transposon-borne resistance gene [aac(6')Ie-aph(2'')Ia] by agar dilution method; procedure, shortened: as §1
[6] = test system: Streptococcus pasteurianus; assay: Antibacterial activity against high-level gentamicin resistant Streptococcus pasteurianus SB40 isolate carrying transposon-borne resistance gene [aac(6')Ie-aph(2'')Ia] by agar dilution method; procedure, shortened: as §1
[7] = test system: Streptococcus pasteurianus; assay: Antibacterial activity against high-level gentamicin resistant Streptococcus pasteurianus SB41 isolate carrying transposon-borne resistance gene [aac(6')Ie-aph(2'')Ia] by agar dilution method; procedure, shortened: as §1
Enterococcus faecalis = assay: Antimicrobial activity against Enterococcus faecalis ATCC 29212 by agar dilution method
Streptococcus equinus = assay: Antibacterial activity against Streptococcus bovis ATCC 33317 by agar dilution method
Procedure, shortened: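 MIC read by agar dilution against S. bovis/S. pasteurianus, run to CLSI guidelines.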

| Compound | MIC [1] [µg/mL] | MIC [2] [µg/mL] | MIC [3] [µg/mL] | MIC [4] [µg/mL] | MIC [5] [µg/mL] | MIC [6] [µg/mL] | MIC [7] [µg/mL] | MIC (Enterococcus faecalis) [µg/mL] | MIC (Streptococcus equinus) [µg/mL] |
| --- | --- | --- | --- | --- | --- | --- | --- | --- | --- |
| NC[C@H]1O[C@H](O[C@H]2[C@H](O)[C@@H](O[C@H]3O[C@H](CO)[C@@H](O)[C@H](N)[C@H]3O)[C@H](N)C[C@@H]2N)[C@H](O)[C@@H](O)[C@@H]1O [KANAMYCIN] | > 4100 | > 4100 | 4100 (≈ 8450 µM) | 4100 (≈ 8450 µM) | > 4100 | > 4100 | > 4100 | 16 (≈ 33 µM) | 128 (≈ 264 µM) |
| CC[C@H]1OC(=O)[C@H](C)[C@@H](O[C@H]2C[C@@](C)(OC)[C@@H](O)[C@H](C)O2)[C@H](C)[C@@H](O[C@@H]2O[C@H](C)C[C@H](N(C)C)[C@H]2O)[C@](C)(O)C[C@@H](C)C(=O)[C@H](C)[C@@H](O)[C@]1(C)O [ERYTHROMYCIN] | > 512 | > 512 | > 512 | > 512 | > 512 | > 512 | > 512 | 2 (≈ 2.73 µM) | 0.06 (≈ 0.0818 µM) |
| CCC[C@@H]1C[C@@H](C(=O)N[C@@H]([C@H]2O[C@H](SC)[C@H](O)[C@@H](O)[C@H]2O)[C@H](C)Cl)N(C)C1 [CLINDAMYCIN] | 256 (≈ 602 µM) | 16 (≈ 37.6 µM) | 0.5 (≈ 1.18 µM) | 512 (≈ 1200 µM) | 128 (≈ 301 µM) | 512 (≈ 1200 µM) | 512 (≈ 1200 µM) | 4 (≈ 9.41 µM) | < 0.03 |
| CN[C@@H]1[C@H](O[C@H]2[C@H](O[C@H]3[C@H](O)[C@@H](O)[C@H](N=C(N)N)[C@@H](O)[C@@H]3N=C(N)N)O[C@@H](C)[C@]2(O)C=O)O[C@@H](CO)[C@H](O)[C@H]1O [STREPTOMYCIN] | 32 (≈ 55 µM) | 64 (≈ 110 µM) | 64 (≈ 110 µM) | 32 (≈ 55 µM) | 32 (≈ 55 µM) | 32 (≈ 55 µM) | 32 (≈ 55 µM) | 32 (≈ 55 µM) | 64 (≈ 110 µM) |
| CN(C)[C@@H]1C(O)=C(C(N)=O)C(=O)[C@@]2(O)C(O)=C3C(=O)c4c(O)cccc4[C@@](C)(O)[C@H]3C[C@@H]12 [TETRACYCLINE] | 128 (≈ 288 µM) | 128 (≈ 288 µM) | 128 (≈ 288 µM) | 256 (≈ 576 µM) | 0.25 (≈ 0.563 µM) | 256 (≈ 576 µM) | 256 (≈ 576 µM) | 16 (≈ 36 µM) | 0.25 (≈ 0.563 µM) |
| NCC[C@H](O)C(=O)N[C@@H]1C[C@H](N)[C@@H](O[C@H]2O[C@H](CN)[C@@H](O)[C@H](O)[C@H]2O)[C@H](O)[C@H]1O[C@H]1O[C@H](CO)[C@@H](O)[C@H](N)[C@H]1O [AMIKACIN] | 64 (≈ 109 µM) | 512 (≈ 874 µM) | 128 (≈ 219 µM) | 32 (≈ 54.6 µM) | 32 (≈ 54.6 µM) | 32 (≈ 54.6 µM) | 32 (≈ 54.6 µM) | 64 (≈ 109 µM) | 64 (≈ 109 µM) |
| CN(C)c1ccc(O)c2c1C[C@H]1C[C@H]3[C@H](N(C)C)C(O)=C(C(N)=O)C(=O)[C@@]3(O)C(O)=C1C2=O [MINOCYCLINE] | 8 (≈ 17.5 µM) | 16 (≈ 35 µM) | 8 (≈ 17.5 µM) | 16 (≈ 35 µM) | 0.12 (≈ 0.262 µM) | 16 (≈ 35 µM) | 8 (≈ 17.5 µM) |  |  |
| CCN[C@@H]1C[C@H](N)[C@@H](O[C@H]2OC(CN)=CC[C@H]2N)[C@H](O)[C@H]1O[C@H]1OC[C@](C)(O)[C@H](NC)[C@H]1O [NETILMICIN] | 64 (≈ 135 µM) | 512 (≈ 1080 µM) | 128 (≈ 269 µM) | 16 (≈ 33.6 µM) | 32 (≈ 67.3 µM) | 16 (≈ 33.6 µM) | 8 (≈ 16.8 µM) | 4 (≈ 8.41 µM) | 16 (≈ 33.6 µM) |
